The values that follow come from PMC6571060 (Cancer research, 2019).

Entries after “also recorded” stand apart in the source; their conditions may differ.

The test system of series [1] is PH domains of Pdpk1, Btk, Akt1, and Plekha7. Kind of series: SPR binding selectivity against other PH domains.
A further series deals with mut-KRas NSCLC cells. Description: 3D growth inhibition. The series is classed as cell-based. The settings on record: read-out: Growth inhibition IC50 mut-Ras; mean IC50, 3D growth; H2122, Calu1, H2009, H441, H358, H1573, H23, H1373, A549, H1944, H647.
Series [2] concerns mut-KRasG12V H441 xenograft. Kind of series: Antitumor activity, H441 xenograft. In kind it is in vivo, NOD-SCID mice. The conditions noted are these: 200 mg/kg ip daily for up to 20 days. In a few lines:
(§1)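 About 10⁷ log-phase NSCLC cells in 0.2 mL PBS were injected subcutaneously into the flank of female NOD-SCID mice, 10 per group. Daily 200 mg/kg ip dosing began at tumor volumes of 50–150 mm³, for 20 days (A549, H441) or 21 days (H1975). Caliper volumes were taken twice weekly and body weight weekly. P values were computed at end of dosing.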

Series [3] concerns the target T1, Cnk1 and mut-KRas co-localization in HEK293 cells (Homo sapiens, UniProt Q969H4).
T1 sequence (Q969H4 1-720): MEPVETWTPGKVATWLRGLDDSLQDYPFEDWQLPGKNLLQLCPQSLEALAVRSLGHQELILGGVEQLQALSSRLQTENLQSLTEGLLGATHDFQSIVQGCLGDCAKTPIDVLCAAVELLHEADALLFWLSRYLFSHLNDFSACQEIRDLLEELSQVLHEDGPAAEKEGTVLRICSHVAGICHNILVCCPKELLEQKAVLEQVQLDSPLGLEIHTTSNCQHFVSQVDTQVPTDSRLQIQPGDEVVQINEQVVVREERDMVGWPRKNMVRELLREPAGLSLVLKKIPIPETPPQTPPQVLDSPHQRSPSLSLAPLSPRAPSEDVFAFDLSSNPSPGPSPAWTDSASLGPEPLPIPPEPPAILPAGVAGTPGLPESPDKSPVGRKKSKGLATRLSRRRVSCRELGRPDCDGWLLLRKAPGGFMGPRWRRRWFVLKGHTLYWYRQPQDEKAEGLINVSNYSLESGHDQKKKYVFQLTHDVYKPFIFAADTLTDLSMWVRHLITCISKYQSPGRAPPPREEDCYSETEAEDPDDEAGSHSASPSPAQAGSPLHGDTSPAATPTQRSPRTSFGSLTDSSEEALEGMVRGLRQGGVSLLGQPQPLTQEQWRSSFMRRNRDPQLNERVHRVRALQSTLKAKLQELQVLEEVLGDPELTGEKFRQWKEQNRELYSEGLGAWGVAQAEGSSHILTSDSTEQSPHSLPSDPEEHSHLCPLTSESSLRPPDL
Kind of series: Confocal microscopy / FLIM of Cnk1-GFP and mut. The series is classed as cell-based. In a few lines: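 HEK293 cells co-expressed Cnk1-GFP and mut(G12D)-KRas-RFP and were incubated 1 hr with 50 μM test compound. Confocal laser scanning microscopy assessed membrane co-localization. FLIM average fluorescence lifetime was taken from co-localization images, with lifetime shortening from FRET indicating direct Cnk1–KRas interaction.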

For another series, the system named is RalB and Rho activation. Description: Western blot / GTP activation of downstream K-Ras signaling in mut-KRAS cells. The series is classed as cell-based. The settings on record: panel of mut-KRAS cells, 24 hr. In a few lines: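 Mut-KRas NSCLC cells were exposed 24 hr to 25 μM test compound; A549 received a concentration range. Western blots used rabbit monoclonal phospho- and total-protein antibodies. RalA, RalB, Rho and Ras GTP levels were measured with activation kits per manufacturer instructions.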
On the technique in general: A western blot detects proteins with antibodies after separation by electrophoresis.

Series [4] is described as follows: Mouse body weight during treatment. The series is classed as in vivo, NOD-SCID mice. The settings on record: PHT-7.3 treatment, 200 mg/kg ip daily. The gist of the method:
as §1

A further series has as its system Cell migration. Kind of series: Cell migration. In kind it is cell-based.
The next series deals with wt-KRas NSCLC cell lines. Description: 2D growth on plastic of NSCLC cell line panel. In kind it is cell-based. The conditions noted are these: 72 hr.
In a further series the test system is wt-KRas NSCLC cells. Kind of series: 3D growth inhibition. In kind it is cell-based. In a few lines: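 NSCLC lines were tested for mycoplasma and authenticated before study and every 2 months in culture. Anchorage-independent growth was measured in soft agarose using a modified 96-well method, with test compound present. IC50 values were derived for 3D growth inhibition.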

The nature of series [5]: Pharmacokinetics in mice after intraperitoneal administration. The series is classed as in vivo. The settings on record: 10 mg/kg.
The subject of the next series is mut-KRas cells. Description: Cell proliferation in a small group of mut-KRas cells. The series is classed as cell-based. The gist of the method:
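Cells were exposed to test compound for 72 hr. Growth was then read by XTT cell viability assay.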

The subject of series [6] is wt-KRas H1975 NSCLC xenograft. Kind of series: Antitumor activity, H1975 xenograft. The series is classed as in vivo, NOD-SCID mice. The conditions noted are these: 200 mg/kg ip daily for 21 days. In a few lines: as §1
In series [7] the test system is mut-KRas(G12S) A549 xenograft. Kind of series: Antitumor activity, A549 xenograft. In kind it is in vivo, NOD-SCID mice. The settings on record: 200 mg/kg ip daily for up to 20 days. The gist of the method: as §1
The target in series [8] is T2, PH domain of Cnk1 (Homo sapiens, UniProt Q969H4).
T2 sequence (Q969H4 403-502 limits assumed): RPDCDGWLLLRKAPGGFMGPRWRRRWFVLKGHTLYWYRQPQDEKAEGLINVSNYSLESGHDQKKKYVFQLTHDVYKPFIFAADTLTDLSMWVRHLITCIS
Description: SPR binding to the Gst-tagged PH domain of Cnk1. The settings on record: read-out: Cnk1 binding Kd, SPR spectroscopy. The gist of the method:
(§2)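 The Cnk1 PH domain was expressed with an N-terminal glutathione S-transferase fusion and captured on a CM5 chip with a Gst capture kit. Compound binding or PtdIns(3,4,5)P₃ displacement was run by SPR on a Biacore T200.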
(In general: Surface plasmon resonance follows binding to a sensor surface in real time, without labels.)

Series [9] relates to p-Egfr, activated RalB and Rho in A549 NSCLC tumor xenografts. Description: Western blot / GTP activation of downstream signaling in A549 tumor xenografts. In kind it is in vivo, mice. The conditions noted are these: 200 mg/kg ip. The gist of the method:
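A549 xenograft tumors were sampled at 4 and 24 hr after a single 200 mg/kg ip dose, and 4 hr after the last dose of 6 days' daily dosing, 4 mice per time point. Blots probed phospho-Egfr Tyr1068 and other signaling proteins. RalA/B, Rho and total Ras GTP were measured by activation kits.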

Series [10] deals with T2, PH domain of Cnk1. Kind of series: SPR displacement of PtdIns. In kind it is binding. The settings on record: 50 μM. The gist of the method:
as §2

In general, IC50 refers to the concentration that inhibits the measured activity by half. As usually defined, the Kd is the free concentration of one partner at which half of the binding sites on the other are occupied at equilibrium, for simple one-to-one binding. As to `Cc1ccc(-c2csc(Cn3nc(CC4OCCCO4)c4ccccc4c3=O)n2)cc1` [PHT-7.3], the “Binding to PH domain of Cnk1 compared to PH domains of Pdpk1, Btk, Akt1, and Plekha7” value in series [1] is “selective binding”. Besides, the IC50 with mut-KRas NSCLC cells is 19 µM. Also, the “Antitumor activity, H441 xenograft” value in [2] is on record as “cytostatic antitumor activity”. Besides, the “Binding of Cnk1 to mut-KRAS by FLIM lifetime” value in [3] (FLIM lifetime plots, compound-treated cells) is listed as “inhibited the binding of Cnk1 to mut-KRAS; also recorded: inhibited Cnk1 interaction with mut-KRAS”. Moreover, the “Co-localization of Cnk1 and mut-KRas at the cell plasma membrane” value in series [3] (confocal microscopy, HEK293 cells, 50 μM, 1 hr) is “blocked the co-localization”. Moreover, the “RalB and Rho activation in mut-KRAS cells” value in the series with RalB and Rho activation was “decreased RalB and Rho activation”. In addition, the Body weight result in series [4] is “no loss of body weight”. For the same compound, in the series with Cell migration, the Cell migration entry is recorded as “inhibited”. Also, the “2D growth of wt-KRas NSCLC cell lines” value in the series on wt-KRas NSCLC cell lines is “not inhibited except for two lines H1437 and H2023”. Moreover, the half-inhibitory concentration (IC50) in the series on wt-KRas NSCLC cells (read-out: Growth inhibition IC50 wt-KRas, mean IC50, 3D growth, H266, H1299, H1975, H3255, H1437, H2023) was found to be 69 µM. For the same compound, the “3D anchorage independent growth of wt-KRas cells” value with wt-KRas NSCLC cells (soft agarose, except H1437 and H2023) is “still not inhibited”. Moreover, in series [5], the “Pharmacokinetics Cl” value turned out to be 133 mL·min/kg and the “Pharmacokinetics t½β” value was determined as 4.33 h. In the series with mut-KRas cells, the “Cell proliferation, small group of mut-KRas cells” value was “inhibit cell proliferation”. In [6], the “Antitumor activity, H1975 xenograft” value is given as “not in the wt-KRas H1975 NSCLC xenograft”. Further, in series [7], the “Antitumor activity, A549 xenograft” value was “cytostatic antitumor activity”. In addition, the equilibrium dissociation constant (Kd) on PH domain of Cnk1 [8] amounted to 4.7 µM. In series [9], the “Activated RalB and Rho signaling in tumor xenografts” value is “down-regulation of activated RalB and Rho signaling”; the “p-Egfr level in tumor xenografts” value is “increased levels of p-Egfr”. For the same compound, the “Displacement of PtdIns(3,4,5)P3 binding to the PH domain of Cnk1” value at PH domain of Cnk1 [10] is “displaced; also recorded: displacement of PtdIns([3],[4],[5])P3 binding”.
